eIF4E 4G PPI: inhibitors of eIF4E and eIF4G interaction in translation initiation. inhibition, % at 21.7 µM. TR-FRET eIF4E-eIF4GI(517-606) binding, 2 h. actives 0.37% (n = 220,000). P63073+Q04637;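 active means inhibition above about 30%, limit read from the data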
RanGTP-Imp inh: inhibitors of RanGTP-importin-beta interaction, primary screen, biochemical, FRET, CFP-Ran, YFP-importin-beta, homogeneous; cell-free CFP-Ran/YFP-importin-beta FRET ratio; inhibition, % (no concentration beside the values); actives 1.1% (n = 300,000); AID 2216;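 active means more than half of the replicate wells show a fall in the fluorescence ratio signal beyond about 16%, limit read from the data, passing the limit was not always enough; inconclusive means exactly half of the replicate wells pass the set limit; inactive means fewer than half of replicates pass the limit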
Runt-CBFb FRET: inhibitors of human RUNX1 Runt domain binding to CBFb; Cerulean-Runt/Venus-CBFb FRET ratio 530/480, 1 h; inhibition, % at 20 µM; actives 0.46% (n = 220,000);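 active means inhibition over about 50% at 20 µM in the single-dose screen, limit read from the data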
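System: Cerulean-labeled Runt domain protein | Quantity: 100 nM of each labeled protein | Schedule: 1 h compound exposure, room temperature | Detection: Fluorescence energy transfer, 422 nm excitation, 530/480 nm emission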
Runt-SMMHC FRET: Runt domain-CBFb-SMMHC interaction inhibition | Q01196+Q13951 | actives 0.74% (n = 220,000) | inhibition, % at 20 µM | Cerulean-Runt/Venus-CBFb-SMMHC FRET ratio 530/480, 1 h;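 active means mean inhibition across duplicate retests at 20 µM reaching about 50%, limit read from the data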;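 further: inhibitors lower the FRET ratio by blocking Runt binding to CBFb-SMMHC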
PERK inh: blocks human PERK kinase. actives 0.17% (n = 220,000). AID 1416. Q9NZJ5. inhibition, % at 5.6 µM. CHO PERK-DD fusion, SEAP luminescence translation reporter;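 active means inhibition above the mean inhibition of all tested compounds plus 3 SD, set separately per screening campaign, cut at about 2.9% in these data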;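 further: PERK kinase domain activated by AP20187 dimerizer at 100 nM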
Hck-Nef inh: blocks Nef-activated human Hck kinase | Recombinant Hck-YEEI plus Nef, Z-Lyte FRET kinase assay | P08631 | actives 0.68% (n = 220,000) | inhibition, % at 20 µM | AID 463187;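 active means Hck-Nef kinase inhibition above about 50%, limit read from the data; inactive means inhibition below that limit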
Of the large screens only hits and unclear results are named; the others gave an inactive call. The list is not random: actives were taken first. Their share in the collection is about 2.2%.

CC(=O)c1ccc(NC(=O)c2cc3nc4c(c(C(F)(F)F)n3n2)CCCC4)cc1	none
CCOC(=O)c1cc2c(ccc3ccccc32)oc1=O	RanGTP-Imp inh inconclusive, Runt-CBFb FRET 85, Runt-SMMHC FRET 92
O=C(NCc1ccccn1)c1cc2c(ccc3ccccc32)oc1=O	RanGTP-Imp inh 37, Runt-CBFb FRET 104 (no result: Runt-SMMHC FRET)
CCOC(=O)CNC(=O)c1ccc2[nH]c3c(c2c1)CCCC3	RanGTP-Imp inh 18
O=C(C1CCN(Cc2cc(Cl)ccc2O)CC1)N1CCN(Cc2ccccc2)CC1	eIF4E 4G PPI 82, RanGTP-Imp inh inconclusive
Cc1ccc(NC(=O)CN2C(=O)S/C(=C/c3ccc(-c4cccc(C(=O)O)c4)o3)C2=O)cc1	eIF4E 4G PPI 43 (no result: RanGTP-Imp inh)
CCN1CCN(Cc2c(O)ccc3c2O/C(=C\c2ccc(C)cc2)C3=O)CC1	RanGTP-Imp inh 21.5, Runt-SMMHC FRET 92.5
CSc1ccccc1C(=O)NC1CCCC1	none
COCCn1c(C)cc(C(=O)CSc2nc(C)cc(C)c2C#N)c1C	Runt-SMMHC FRET 58
COC(=O)c1c(N)n(-c2ccc(N3CCOCC3)cc2)c2nc3ccccc3nc12	none (no result: eIF4E 4G PPI, RanGTP-Imp inh, PERK inh, Hck-Nef inh)
CC(=O)Nc1ccc(NC(=O)C(C)OC(=O)C2CC3C=CC2C3)cc1 (stereo not drawn)	RanGTP-Imp inh inconclusive
COc1cc(C(=O)OCC(=O)NC2CCCC2)cc(NC(=O)c2ccco2)c1OC	none (no result: RanGTP-Imp inh)
Cn1nc(-c2ccc(C(=O)N3CCN(Cc4ccccc4)CC3)cc2)c2ccccc2c1=O	none
N#Cc1c(NC(=S)NC(=O)c2ccccc2)sc2c1CCN(CCc1ccccc1)C2	RanGTP-Imp inh 156.9, Runt-SMMHC FRET 82.3
N#Cc1c(N)sc2c1CCN(CCc1ccccc1)C2	RanGTP-Imp inh 46.4, Runt-CBFb FRET 104.6, Runt-SMMHC FRET 87.6
Cc1ccc(N(C)S(=O)(=O)c2ccc3c(c2)CC(C)N3C(=O)C2CC2)cc1 (stereo not drawn)	RanGTP-Imp inh 51 (no result: eIF4E 4G PPI, Runt-CBFb FRET, Runt-SMMHC FRET, PERK inh, Hck-Nef inh)
CCCn1nc(NC(=O)CC(C)C)c2cc3ccccc3nc21	RanGTP-Imp inh 27
COc1cc(/C=C(\C#N)C(=O)NCc2cccs2)ccc1O	Runt-SMMHC FRET 58
Nc1ccn([C@@H]2O[C@H](CO)[C@@H](O)C2O)c(=O)n1 (stereo partly drawn)	none (no result: Hck-Nef inh)
C#CC1(NC(=O)NC(=O)c2c(F)cccc2F)CCCCC1	none
CCCCc1cc(=O)oc2cc(C)cc(OCC(=O)NCC3CCC(C(=O)O)CC3)c12 (stereo not drawn)	none (no result: eIF4E 4G PPI, Runt-CBFb FRET, Runt-SMMHC FRET, PERK inh, Hck-Nef inh)
CC1(c2ccc(OC(F)F)cc2)NC(=O)N(/N=C/c2c(O)ccc3ccccc23)C1=O (stereo not drawn)	Runt-SMMHC FRET 71
O=C(Nc1nnc(-c2ccc3c(c2)CCCC3)o1)C1COc2ccccc2O1 (stereo not drawn)	none
CCS(=O)(=O)Nc1cccc(-c2nc3cccnc3s2)c1	none
O=C(C1=C(O)C(=O)N(CCN2CCOCC2)C1c1ccccn1)c1cccs1 (stereo not drawn)	RanGTP-Imp inh 26
Cc1c(C)c2ccc(OCC(=O)Nc3ccccn3)cc2oc1=O	none (no result: eIF4E 4G PPI, Runt-CBFb FRET, Runt-SMMHC FRET, PERK inh, Hck-Nef inh)
O=C(Nc1sc2c(c1C(=O)NCc1ccco1)CCCC2)c1ccc2c(c1)OCO2	RanGTP-Imp inh inconclusive, Runt-SMMHC FRET 65
CC(C)CCOc1ccc(C2CC(=O)N(C)C2=O)cc1 (stereo not drawn)	none
COc1ccccc1NC1=CC(=O)CC(c2ccccc2)C1 (stereo not drawn)	RanGTP-Imp inh 55.3
N/C(=N\N=C\c1ccc([N+](=O)[O-])cc1)c1nonc1N	PERK inh 3.4
c1ccc(Cn2c(-c3cccs3)nc3nc4ccccc4nc32)cc1	RanGTP-Imp inh inconclusive, Runt-SMMHC FRET 65
Nc1cccc2c1C(=O)N(Cc1cccc(Cl)c1)C2=O	Runt-SMMHC FRET 93
COc1ccccc1/C=C/C=C1\Oc2c(ccc(O)c2CN2CCN(CCO)CC2)C1=O	none
CS(=O)(=O)c1ccc(Cl)c(NC(=O)COC(=O)CCCN2C(=O)c3cccc4cccc(c34)C2=O)c1	RanGTP-Imp inh 25 (no result: eIF4E 4G PPI, Runt-CBFb FRET, Runt-SMMHC FRET, PERK inh, Hck-Nef inh)
O=S(=O)(Cc1ccccc1)N1CCc2ccccc2C1	none
Cc1ccc2cc(CN(CCCO)S(=O)(=O)c3cccc4nsnc34)c(=O)[nH]c2c1C	none
O=C(O)C1Nc2ccc(OC(F)(F)F)cc2C2C=CCC12 (stereo not drawn)	none (no result: eIF4E 4G PPI, Runt-CBFb FRET, Runt-SMMHC FRET, PERK inh, Hck-Nef inh)
O=C(NCC1CCCO1)C1CCN(CC2CCCCC2)CC1 (stereo not drawn)	none
COc1ccccc1C1C(C#N)=C(N)Oc2cc(C)n(Cc3ccccn3)c(=O)c21 (stereo not drawn)	none
Cc1cccn2c(=O)c3cc(C(=O)NCC4CCCO4)c(=N)n(C4CCCC4)c3nc12 (stereo not drawn)	RanGTP-Imp inh 187 (no result: eIF4E 4G PPI, Runt-CBFb FRET, Runt-SMMHC FRET, PERK inh, Hck-Nef inh)
CC(C)c1[nH]nc2c1C1(CCN(Cc3ccccc3)CC1)C(C#N)=C(N)O2	RanGTP-Imp inh 21, Runt-SMMHC FRET 59
N=C1C(=O)OCC1c1ccccc1NC(=O)CN1CCOCC1 (stereo not drawn)	RanGTP-Imp inh 41
O=C(NCc1ccco1)c1cccc(Br)c1	none (no result: eIF4E 4G PPI, Runt-CBFb FRET, Runt-SMMHC FRET, PERK inh, Hck-Nef inh)
Cc1cccc(C(=O)N2CCCCCC2)c1[N+](=O)[O-]	none
CCN1CC2=C(OC(N)=C(C#N)C2c2ccccc2)/C(=C\c2ccccc2)C1 (stereo not drawn)	RanGTP-Imp inh 20.7
O=C(c1ccc(Cl)c(S(=O)(=O)N2CCCCC2)c1)N1CCCCC1	none (no result: eIF4E 4G PPI, Runt-CBFb FRET, Runt-SMMHC FRET, PERK inh, Hck-Nef inh)
COc1ccc2oc(=N)c(-c3nnc4n3CCCCC4)cc2c1	none
COc1cccc(NC(=S)NCc2cccnc2)c1	none
C=CCN(c1ccccc1)S(=O)(=O)c1cccc(C(=O)O)c1	PERK inh 3.4
CCCOC(=O)c1cc(-c2ccc(/C=C3/C(=O)N(C)C(=O)C(C#N)=C3C)o2)ccc1Cl	none (no result: eIF4E 4G PPI, RanGTP-Imp inh, Runt-CBFb FRET, Runt-SMMHC FRET)
Cc1ccc(C(=O)CCC(=O)N2CCC(C(N)=O)CC2)cc1	none
NC(=O)CSc1nnc(CSc2ncccn2)n1-c1ccccc1	PERK inh 3.0
COCC(C)OC(=O)C(C#N)c1nc2ccccc2nc1N1CCN(Cc2ccccc2)CC1 (stereo not drawn)	Runt-SMMHC FRET 72
CCOC(=O)/C=C(\C)Nc1cc(C)nn1-c1ccccc1	none
COc1ccc2c(C)cc3n[nH]c(=S)n3c2c1	eIF4E 4G PPI 33.0
CCN(CC)S(=O)(=O)c1ccc(N2CCCCC2)c(NC(=O)C2=COCCO2)c1	none (no result: eIF4E 4G PPI, Runt-CBFb FRET, Runt-SMMHC FRET, PERK inh, Hck-Nef inh)

High-throughput results (PubChem)
